Laboratory results reported in ChEMBL document CHEMBL4364248, “Discovery of 1,2,4-oxadiazole-Containing hydroxamic acid derivatives as histone deacetylase inhibitors potential application in cancer therapy” (Eur J Med Chem, 2019).

Columns and labels:
[1] = biological target: Histone deacetylase 1 (Homo sapiens, UniProt Q13547); experiment: Inhibition of recombinant full length HDAC1 (unknown origin) using Ac-peptide-AMC as substrate at 100 nM after 1 hr by fluorescence assay relative to control
Histone deacetylase 1, sequence (Q13547 whole entry): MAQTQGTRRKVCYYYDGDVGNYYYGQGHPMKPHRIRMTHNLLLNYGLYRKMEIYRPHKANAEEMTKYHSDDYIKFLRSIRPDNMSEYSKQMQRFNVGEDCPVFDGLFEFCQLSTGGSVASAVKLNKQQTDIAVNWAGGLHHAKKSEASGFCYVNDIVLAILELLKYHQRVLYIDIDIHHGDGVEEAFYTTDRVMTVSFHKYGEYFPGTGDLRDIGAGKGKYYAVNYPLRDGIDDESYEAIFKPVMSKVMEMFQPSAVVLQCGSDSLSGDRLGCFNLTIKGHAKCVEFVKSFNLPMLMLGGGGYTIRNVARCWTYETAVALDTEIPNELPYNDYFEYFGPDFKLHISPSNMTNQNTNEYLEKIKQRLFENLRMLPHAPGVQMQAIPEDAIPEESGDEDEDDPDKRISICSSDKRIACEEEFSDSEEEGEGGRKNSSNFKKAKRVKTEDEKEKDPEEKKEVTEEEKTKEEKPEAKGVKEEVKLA
Summary of the method: (§1)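 Full-length recombinant HDAC1 or HDAC6 was incubated with compound, trypsin and Ac-peptide-AMC substrate for 1 h at room temperature. Fluorescence was read at ex 355/em 460 nm. Inhibition was calculated against the DMSO vehicle control.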

[2] = biological target: T1, Protein deacetylase HDAC6 (Homo sapiens) (UniProt Q9UBN7); experiment: Inhibition of recombinant full length HDAC6 (unknown origin) using Ac-peptide-AMC as substrate at 100 nM after 1 hr by fluorescence assay relative to control; summary of the method: as §1
T1 sequence (whole entry): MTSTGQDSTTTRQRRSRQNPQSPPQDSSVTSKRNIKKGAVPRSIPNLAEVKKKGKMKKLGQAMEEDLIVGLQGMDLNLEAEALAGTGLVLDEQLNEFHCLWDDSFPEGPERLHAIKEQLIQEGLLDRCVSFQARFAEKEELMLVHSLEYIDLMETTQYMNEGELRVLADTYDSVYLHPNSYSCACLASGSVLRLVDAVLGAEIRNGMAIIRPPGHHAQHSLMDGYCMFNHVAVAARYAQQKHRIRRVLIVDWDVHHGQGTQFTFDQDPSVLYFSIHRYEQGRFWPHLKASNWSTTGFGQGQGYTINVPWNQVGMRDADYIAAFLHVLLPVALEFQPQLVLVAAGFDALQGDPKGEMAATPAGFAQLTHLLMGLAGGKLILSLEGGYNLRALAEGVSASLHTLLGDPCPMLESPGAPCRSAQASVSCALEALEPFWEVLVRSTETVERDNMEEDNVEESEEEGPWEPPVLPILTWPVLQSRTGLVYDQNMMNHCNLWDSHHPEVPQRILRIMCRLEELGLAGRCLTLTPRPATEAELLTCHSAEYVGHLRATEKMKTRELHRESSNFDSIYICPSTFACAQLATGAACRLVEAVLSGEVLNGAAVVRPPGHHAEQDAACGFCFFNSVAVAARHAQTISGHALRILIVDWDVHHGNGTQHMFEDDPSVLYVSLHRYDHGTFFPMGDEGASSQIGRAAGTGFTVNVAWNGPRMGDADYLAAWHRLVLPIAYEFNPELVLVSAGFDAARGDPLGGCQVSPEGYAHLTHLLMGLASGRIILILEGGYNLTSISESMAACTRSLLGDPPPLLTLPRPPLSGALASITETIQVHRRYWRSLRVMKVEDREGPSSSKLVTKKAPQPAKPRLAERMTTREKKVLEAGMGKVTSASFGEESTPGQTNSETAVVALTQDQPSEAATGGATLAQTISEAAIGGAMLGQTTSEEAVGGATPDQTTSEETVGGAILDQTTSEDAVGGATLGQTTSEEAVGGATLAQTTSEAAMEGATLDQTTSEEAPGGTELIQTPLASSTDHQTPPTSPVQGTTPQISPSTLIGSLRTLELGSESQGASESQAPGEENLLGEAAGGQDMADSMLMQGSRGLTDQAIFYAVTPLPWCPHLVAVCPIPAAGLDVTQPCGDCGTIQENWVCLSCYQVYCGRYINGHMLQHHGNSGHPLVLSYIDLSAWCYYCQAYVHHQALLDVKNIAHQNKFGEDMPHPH

[3] = test system: Raji; experiment: Antiproliferative activity against human Raji cells after 72 hrs by MTT assay; format: functional, cell-based

SMILES	inhibition [1] [%]	inhibition [2] [%]	IC50 [3] [nM]
CN(Cc1nc(C2CCN(Cc3ccc(C(F)(F)F)cc3)CC2)no1)c1ncc(C(=O)NO)cn1	62	30	207
CN(Cc1nc(C2CCN(Cc3ccccc3F)CC2)no1)c1ncc(C(=O)NO)cn1	84	44	98.6
CN(Cc1nc(C2CCN(Cc3ccc(C#N)cc3)CC2)no1)c1ncc(C(=O)NO)cn1	68	38	117
O=C(Cc1ccc(OCc2nc(C3CCN(Cc4ccccc4)CC3)no2)cc1)NO	18	35	
O=C(CCc1ccc(OCc2nc(C3CCN(Cc4ccccc4)CC3)no2)cc1)NO	11	22	
Cc1cccc(CN2CCC(c3noc(CN(C)c4ncc(C(=O)NO)cn4)n3)CC2)c1	93	54	47.3
CN(Cc1nc(C2CCN(Cc3ccc(F)cc3)CC2)no1)c1ncc(C(=O)NO)cn1	92	65	22
CN(Cc1nc(C2CCN(Cc3ccccc3Cl)CC2)no1)c1ncc(C(=O)NO)cn1	93	55	48.3
O=C(NO)c1ccc(OCc2nc(C3CCN(Cc4ccccc4)CC3)no2)cc1	29	66	
CN(Cc1nc(C2CCN(Cc3ccc(F)cc3Cl)CC2)no1)c1ncc(C(=O)NO)cn1	73	49	116
CN(Cc1nc(C2CCN(Cc3ccccc3)CC2)no1)c1ncc(/C=C/C(=O)NO)cn1	65	55	547
CN(Cc1nc(C2CCN(Cc3ccc(F)cc3F)CC2)no1)c1ncc(C(=O)NO)cn1	88	66	34.3
Cc1ccc(CN2CCC(c3noc(CN(C)c4ncc(/C=C/C(=O)NO)cn4)n3)CC2)cc1	61	60	292
CN(Cc1nc(C2CCN(Cc3ccccc3)CC2)no1)c1ncc(C(=O)NO)cn1	96	63	27.6
C=CCN1CCC(c2noc(COc3ccc(CCC(=O)NO)cc3)n2)CC1	4	15	
CCCN1CCC(c2noc(COc3ccc(CCC(=O)NO)cc3)n2)CC1	5	13	

The next lines start with the values.

inhibition [1] [%]	inhibition [2] [%]	IC50 [3] [nM]	SMILES
35	74		O=C(/C=C/c1ccc(OCc2nc(C3CCN(Cc4ccc(F)cc4F)CC3)no2)cc1)NO
36	75		COc1ccc(CN2CCC(c3noc(COc4ccc(/C=C/C(=O)NO)cc4)n3)CC2)cc1
38	75		O=C(/C=C/c1ccc(OCc2nc(C3CCN(Cc4ccc(F)cc4)CC3)no2)cc1)NO
34	66		C=CCN1CCC(c2noc(COc3ccc(/C=C/C(=O)NO)cc3)n2)CC1
40	69		CCCN1CCC(c2noc(COc3ccc(/C=C/C(=O)NO)cc3)n2)CC1
19	63		O=C(/C=C/c1ccc(OCc2nc(C3CCN(Cc4ccccc4[N+](=O)[O-])CC3)no2)cc1)NO
25	73		Cc1cccc(CN2CCC(c3noc(COc4ccc(/C=C/C(=O)NO)cc4)n3)CC2)c1
35	71		O=C(/C=C/c1ccc(OCc2nc(C3CCN(Cc4ccccc4)CC3)no2)cc1)NO
17	60		O=C(/C=C/c1ccc(OCc2nc(C3CCN(Cc4ccc(F)c(F)c4)CC3)no2)cc1)NO
6	58		O=C(/C=C/c1ccc(OCc2nc(C3CCN(Cc4ccc(Br)cc4)CC3)no2)cc1)NO
12	28		Cc1ccc(CN2CCC(c3noc(COc4ccc(CCC(=O)NO)cc4)n3)CC2)cc1
8	59		O=C(/C=C/c1ccc(OCc2nc(C3CCN(Cc4ccccc4Cl)CC3)no2)cc1)NO
32	76		Cc1ccc(CN2CCC(c3noc(COc4ccc(/C=C/C(=O)NO)cc4)n3)CC2)cc1
35	73		O=C(/C=C/c1ccc(OCc2nc(C3CCN(Cc4cccc(F)c4)CC3)no2)cc1)NO
14	68		Cc1ccccc1CN1CCC(c2noc(COc3ccc(/C=C/C(=O)NO)cc3)n2)CC1
36	65		N#Cc1ccccc1CN1CCC(c2noc(COc3ccc(/C=C/C(=O)NO)cc3)n2)CC1
31	68		O=C(/C=C/c1ccc(OCc2nc(C3CCN(Cc4ccccc4F)CC3)no2)cc1)NO
